# TRPC4 inh = inhibitors of mouse TRPC4 channel, primary screen, Fluo4 calcium, HEK293 TRPC4beta/mu-opioid cells; B-score at 10 µM; AID 2247, 2010; hit rate 0.39% among 300,000; DAMGO-evoked Fluo4 calcium flux; hits give low values; Short transient receptor potential channel 4 (Mus musculus), Q9QUQ5;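 active means B-score over 3 SD under the library average, no early fluorescence shift, positive overall ratio signal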
#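 Signal: kinetic Fluo4 fluorescence imaging of calcium influx. Material: stable TRPC4beta/mu-opioid receptor HEK293 cells. Probe or stimulus: DAMGO in two steps, submaximal then maximal.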
# TRPC4 potent = positive allosteric modulators of TRPC4, primary screen, cell-based, mouse TRPC4beta, HEK293 mu-opioid, Fluo-4 calcium; Short transient receptor potential channel 4 (Mus musculus), Q9QUQ5; DAMGO EC20, Fluo-4 Ca2+ flux; hits give high values; B-score at 10 µM; hit rate 0.42% among 310,000; AID 2227, 2009;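 active means B-score of calcium response area above 5 SD of library B-scores, with initial fluorescence ratio within 5 SD of library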;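 further: B-score of integrated fluorescence ratio over time as area under calcium response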
# TRPC6 inh = mouse TRPC6 channel inhibitors, primary screen, cell-based, HEK293, membrane potential dye; Short transient receptor potential channel 6 (Mus musculus), Q61143; ACh-evoked depolarization; hits give low values; B-score at 10 µM; hit rate 1.1% among 310,000; AID 2553, 2010;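 active means B-score under library mean minus 3 SD, initial fluorescence not abnormally high, positive integrated signal ratio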;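 further: B-score derived from integrated fluorescence ratio over the kinetic read; more negative B-score means stronger inhibition of depolarization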
# Target sequence (Q61143 whole entry, looked up): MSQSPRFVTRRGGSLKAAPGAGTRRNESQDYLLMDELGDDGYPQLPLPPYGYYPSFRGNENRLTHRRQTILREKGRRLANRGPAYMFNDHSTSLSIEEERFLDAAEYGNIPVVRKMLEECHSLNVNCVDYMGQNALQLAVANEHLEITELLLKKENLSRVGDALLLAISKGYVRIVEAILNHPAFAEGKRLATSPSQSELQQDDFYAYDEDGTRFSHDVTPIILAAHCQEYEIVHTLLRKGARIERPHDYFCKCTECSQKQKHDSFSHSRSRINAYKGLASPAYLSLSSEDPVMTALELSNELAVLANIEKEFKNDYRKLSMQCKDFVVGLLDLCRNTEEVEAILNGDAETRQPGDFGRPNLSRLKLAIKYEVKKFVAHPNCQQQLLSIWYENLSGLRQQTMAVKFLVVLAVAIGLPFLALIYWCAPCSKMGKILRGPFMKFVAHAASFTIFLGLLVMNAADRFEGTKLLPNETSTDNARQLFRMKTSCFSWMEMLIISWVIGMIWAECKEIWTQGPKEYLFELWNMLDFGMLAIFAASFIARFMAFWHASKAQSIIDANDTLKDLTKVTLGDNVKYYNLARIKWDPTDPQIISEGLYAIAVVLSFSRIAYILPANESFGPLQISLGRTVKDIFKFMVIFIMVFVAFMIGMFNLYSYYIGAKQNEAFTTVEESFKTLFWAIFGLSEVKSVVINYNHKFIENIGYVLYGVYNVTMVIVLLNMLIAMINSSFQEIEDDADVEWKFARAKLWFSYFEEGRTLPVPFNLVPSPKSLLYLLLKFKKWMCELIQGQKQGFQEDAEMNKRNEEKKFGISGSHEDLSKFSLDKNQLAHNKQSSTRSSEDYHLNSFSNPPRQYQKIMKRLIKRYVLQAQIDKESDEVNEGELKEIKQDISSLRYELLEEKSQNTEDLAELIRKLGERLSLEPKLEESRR
# TRPC6 act = mouse TRPC6 channel activators, primary screen, cell-based, HEK293, membrane potential dye. Short transient receptor potential channel 6 (Mus musculus), Q61143. HEK293-TRPC6 membrane potential dye fluorescence; hits give high values. B-score at 10 µM. hit rate 0.13% among 310,000;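 active means B-score of the integrated fluorescence ratio above library mean plus 3 SD, and starting fluorescence ratio within library mean plus 5 SD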;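 further: higher score means more depolarization so channel activation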
# TRPC4 act = activators of mouse TRPC4 channel, primary screen, Fluo4 calcium, HEK293 TRPC4beta/mu-opioid cells; hit rate 0.49% among 310,000; B-score at 10 µM; Fluo4 calcium fluorescence; hits give high values; AID 2237, 2010; Short transient receptor potential channel 4 (Mus musculus), Q9QUQ5;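 active means B-score above 5 SD of library B-scores, and initial fluorescence ratio not above library mean plus 5 SD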;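 further: positive B-score marks a calcium rise read as TRPC4 activation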
#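 Technique: kinetic Fluo4 calcium fluorescence; Test system: TRPC4beta and mu-opioid receptor HEK293 stable cells; Measure: B-scored integrated calcium fluorescence ratio; Benchmarks: low control buffer alone, high control maximal DAMGO; Schedule: 45 min room-temperature Fluo4 loading, 110 s read.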
# TRPC4 spec 2 = second check of whether TRPC6 inhibitors also affect mouse TRPC4 | HEK293 TRPC4/MOR, membrane potential dye fluorescence; channel activated by saturating DAMGO dose | hit rate 42% among 920 | shares compounds with TRPC6 inh | inhibition, % at 10 µM;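 active means compounds whose fluorescence signal differed from control wells by over 3 SD, either direction, in both duplicate plates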
# TRPC4 spec = mouse TRPC4 modulation by TRPC6 hits, confirmation, selectivity assay for TRPC6 inhibitor project, cell-based, HEK293 TRPC4/mu-opioid, membrane potential dye | shares compounds with TRPC6 inh | membrane potential fluorescence | activity change, negative = inhibition, % at 10 µM | hit rate 61% among 920 | AID 2777, 2010;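 active means rise or fall in signal beyond 3 SD of buffer-only wells in both replicate plates, either sign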;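 further: integrated kinetic ratio of fluorescence range over baseline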
# HEK293 MPD ctr 2-1 = nonspecific membrane potential effects, parental HEK293, confirmation, counter-screen for TRPC6 inhibitor project, cell-based, second counter screen. shares compounds with TRPC6 inh. parental HEK293 membrane potential dye fluorescence; maximal acetylcholine challenge after compound addition. signal change vs control, % at 10 µM. hit rate 31% among 920;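 active means membrane potential signal moving either way by over 3 SD of the maximum-effect control, in both duplicate plates, meaning non-specific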
# HEK293 MPD ctr-1 = membrane potential modulation in parental HEK293, confirmation, counter-screen for TRPC6 inhibitor project, cell-based; shares compounds with TRPC6 inh; parental HEK293 membrane potential dye fluorescence; membrane potential signal change, % at 10 µM; hit rate 60% among 920;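 active means membrane potential signal shifting up or down by more than 3 SD of buffer-only wells, on both duplicate plates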
# HEK293 MPD ctr-2 = parental HEK293 membrane potential modulation, confirmation, counter-screen for TRPC6 modulator project, cell-based | hit rate 51% among 2,400 | membrane potential dye fluorescence | membrane potential signal change, % at 10 µM | shares compounds with TRPC6 inh;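 active means membrane potential signal moves up or down beyond 5 SD from buffer-only wells, on both duplicate plates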
# HEK293 MPD ctr 2-2 = second counter-screen for TRPC6 modulators: effect in parental HEK293 cells; shares compounds with TRPC6 inh; membrane potential dye fluorescence; after compound, maximal acetylcholine stimulation; inhibition, % at 10 µM; hit rate 14% among 2,400; AID 488926;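 active means membrane potential signal drops by more than 5 SD from the mean control signal, in both duplicate plates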;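 further: plate controls were acetylcholine ECmax control wells for no effect and buffer only wells for full effect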
# TRPC4/MOR mod = TRPC4 modulation by TRPC6 hit compounds, confirmation, selectivity assay for TRPC6 modulator project, cell-based, HEK293 TRPC4/mu-opioid, membrane potential dye, mouse | shares compounds with TRPC6 inh | membrane potential fluorescence | percent change from control (negative = decrease, positive = increase), % at 10 µM | hit rate 69% among 2,400 | AID 488927, 2010;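 active means membrane potential signal moved up or down beyond 5 SD of buffer control wells, in both duplicate plates, actives on both sides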;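 further: plate controls were assay buffer wells for no effect and DAMGO maximal-effect wells for full effect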
# TRPC4/MOR inh 2 = second selectivity test of TRPC6 modulators against mouse TRPC4; shares compounds with TRPC6 inh; HEK293 TRPC4/mu-opioid, membrane potential dye fluorescence; stimulated with maximal-effect DAMGO; inhibition, % at 10 µM; hit rate 55% among 2,400;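 active means drop in membrane potential signal beyond 5 SD of the control wells in both duplicate plates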;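 further: TRPC4 counter screen for TRPC6 hits run under conditions tuned for TRPC6 not TRPC4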
# TRPC6 inh conf = mouse TRPC6 channel inhibitors, confirmation, HEK293 cells, membrane potential dye, duplicate; ACh-evoked depolarization; inhibition, % at 10 µM; shares compounds with TRPC6 inh; hit rate 43% among 3,300; AID 488960, 2010;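 active means fluorescence ratio falls more than 5 SD below the full-stimulation control mean, in both duplicate runs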;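 further: integrated fluorescence ratio of peak minus minimum over baseline after agonist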
# TRPC6 act confirm = mouse TRPC6 channel activators, confirmation, HEK293 cells, membrane potential dye, duplicate. shares compounds with TRPC6 inh. HEK293-TRPC6 membrane potential dye fluorescence, FDSS. activation, % at 10 µM. hit rate 11% among 2,800;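 active means ratio signal rise beyond 5 SD above unstimulated control wells' mean, seen in both duplicate runs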;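 further: plate controls were buffer EC0 wells for no effect and acetylcholine ECmax response for full effect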
# An asterisk follows results filed as active; i = inactive; . = no result given. Sampled rows, rich in hits. Any-hit rate of the full collection: about 2.3%.
SMILES,TRPC4 inh,TRPC4 potent,TRPC6 inh,TRPC6 act,TRPC4 act,HEK293 MPD ctr-2,HEK293 MPD ctr 2-2,TRPC4/MOR mod,TRPC4/MOR inh 2,TRPC6 inh conf,TRPC6 act confirm,others
COc1ccc(COCC(O)CN2CCC(CN3C(=O)c4cccc5cccc(c45)C3=O)CC2)cc1OC (stereo not drawn),i,i,-5.77*,i,i,-147.0%*,i,-30.5%*,87.5%*,69.0%*,i,
CN(C)CCC(=O)c1ccc(Cl)cc1,i,i,i,i,i,.,.,.,.,.,.,
CC(C)(C)C1CCc2c(sc3ncn(N)c(=N)c23)C1 (stereo not drawn),i,i,-6.51*,i,i,i,i,-15.5%*,67.0%*,45.5%*,i,
C=CCc1cc(Cl)ccc1OCCN(C)C,.,i,-5*,i,i,i,i,8.0%*,i,i,i,
OC(CNC1Cc2ccccc2C1)c1ccccc1 (stereo not drawn),i,i,i,i,i,.,.,.,.,.,.,
CCCn1ncc(CN2CCC(CO)(CC3CCCCO3)CC2)c1C (stereo not drawn),i,i,i,i,i,.,.,.,.,.,.,
Cc1cc(C)cc(NC(=S)N2CCC(N(C)CC3CCCO3)CC2)c1 (stereo not drawn),i,i,i,i,i,.,.,.,.,.,.,
O=C(C[n+]1ccccc1)N1c2ccccc2Sc2ccccc21,i,i,-7.86*,i,i,i,82.0%*,i,i,82.0%*,i,
N#Cc1c(NC(=O)c2ccccc2)sc2c1CCCCC2,i,i,i,i,i,.,.,.,.,.,.,
O=C(O)C1=C[C@@H](C2CCCCC2)C[C@@H](OCc2ccc(CO)cc2)O1,i,i,i,i,i,.,.,.,.,.,.,
CC(=O)N/C(=C/c1ccc([N+](=O)[O-])cc1)C(=O)O,i,i,i,i,i,.,.,.,.,.,.,
O=C(NCC1CCCO1)[C@@H]1CSC2c3ccccc3C(=O)N21 (stereo partly drawn),i,i,-5.39*,i,i,i,i,i,i,i,i,
N#CC(C#N)=C/C=C(\Nc1ccc(Cl)cc1)c1ccc(Cl)cc1,i,i,-5.16*,i,i,i,i,i,37.5%*,i,i,
COc1ccc(C2NC(=O)NC(O)(C(F)(F)F)C2C(=O)c2ccc(C)cc2)cc1 (stereo not drawn),i,i,-9.59*,i,i,.,.,.,.,65.0%*,i,TRPC4 spec 2=i;TRPC4 spec=i;HEK293 MPD ctr 2-1=13.5%*;HEK293 MPD ctr-1=i
CCOC(=O)c1[nH]c2ccc(F)cc2c1NC(=O)CN1CCN(C/C=C/c2ccccc2)CC1,i,i,-11.8*,i,i,.,.,.,.,87.9%*,i,TRPC4 spec 2=40.0%*;TRPC4 spec=-20.9%*;HEK293 MPD ctr 2-1=i;HEK293 MPD ctr-1=-246.5%*
COCCNC(=O)C1(C(F)(F)F)CC(CCCO)CCCO1 (stereo not drawn),i,i,i,i,i,.,.,.,.,.,.,
c1ccc2c(N3CCCC3)nc(-c3ccncc3)nc2c1,i,i,-7.25*,i,i,-248.0%*,i,-42.0%*,35.0%*,39.0%*,i,
NCC12CC3CC(C1)CC(c1ccc(Cl)cc1)(C3)C2,i,i,-7.09*,i,61*,.,.,.,.,71.5%*,i,TRPC4 spec 2=31.0%*;TRPC4 spec=i;HEK293 MPD ctr 2-1=i;HEK293 MPD ctr-1=-135.5%*
CCN(CC)CC(=O)Nc1ccc(-c2nc3cc(NC(=O)CN(CC)CC)ccc3o2)cc1,i,i,-8.65*,i,i,.,.,.,.,i,.,TRPC4 spec 2=71.5%*;TRPC4 spec=i;HEK293 MPD ctr 2-1=i;HEK293 MPD ctr-1=i
c1ccc(-n2ncc3c(N4CCC5(CC4)OCCO5)ncnc32)cc1,i,i,-7.69*,i,i,.,.,.,.,i,i,TRPC4 spec 2=i;TRPC4 spec=i;HEK293 MPD ctr 2-1=220.5%*;HEK293 MPD ctr-1=i
CCCn1nc([N+](=O)[O-])c(C(C#N)c2nc3ccccc3s2)c(Cl)c1=O (stereo not drawn),i,i,-13.2*,i,i,-209.5%*,i,-36.0%*,83.0%*,65.5%*,i,
O=C(Cn1cc([N+](=O)[O-])cn1)Nc1ccccn1,i,i,i,i,i,.,.,.,.,.,.,
O=C(NNC(=O)C1CC1)c1ccccc1[N+](=O)[O-],i,i,i,i,i,.,.,.,.,.,.,
CCCCOc1ccc(NC(=O)CCSc2nccn2C)cc1,i,i,i,i,i,.,.,.,.,.,.,

# Screens (PubChem)
